Assays:
[1] = molecular target: Mu-type opioid receptor (Rattus norvegicus, UniProt P33535); experiment: Inhibition of radioligand [3H]DAMGO binding to rat brain mu receptor
Outline: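 Rat brain membranes labelled with [3H]DAMGO (1-3 nM), incubated 4 h at 25 °C in 50 mM Tris-HCl pH 7.4 with protease inhibitor cocktail. Nonspecific binding defined by 20 μM levallorphan. Displacement by 8-10 test drug concentrations, done twice; drug dilutions in 10 mM Tris-HCl pH 7.4 containing 1 mg/mL BSA.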

[2] = molecular target: Muscarinic acetylcholine receptor; experiment: Inhibition of radioligand [3H]NMS binding to muscarinic receptor of rat brain
[3] = molecular target: Kappa-type opioid receptor (Cavia porcellus, UniProt P41144); experiment: Inhibition of radioligand [3H]U-69593 binding to kappa 1 receptor of guinea pig brain
Kappa-type opioid receptor, sequence (P41144 whole entry): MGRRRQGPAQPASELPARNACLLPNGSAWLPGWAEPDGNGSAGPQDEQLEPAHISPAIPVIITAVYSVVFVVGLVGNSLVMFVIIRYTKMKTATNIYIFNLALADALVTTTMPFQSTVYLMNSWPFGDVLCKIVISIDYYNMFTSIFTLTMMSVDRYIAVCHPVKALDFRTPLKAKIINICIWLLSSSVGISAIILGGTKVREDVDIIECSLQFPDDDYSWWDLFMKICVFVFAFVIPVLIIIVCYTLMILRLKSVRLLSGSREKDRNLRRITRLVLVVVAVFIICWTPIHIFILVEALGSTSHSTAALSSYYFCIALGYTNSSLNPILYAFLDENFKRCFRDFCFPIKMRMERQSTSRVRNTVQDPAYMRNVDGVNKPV
Outline: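 Guinea pig brain membranes pretreated with irreversible ligands BIT and FIT to deplete mu and delta sites. Nonspecific binding with 1 μM U69,593. 8-10 drug concentrations, run twice.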

[4] = molecular target: Delta-type opioid receptor (Rattus norvegicus, UniProt P33533); experiment: Inhibition of radioligand [3H]DADLE binding to rat brain delta receptor
Delta-type opioid receptor, sequence (P33533 whole entry): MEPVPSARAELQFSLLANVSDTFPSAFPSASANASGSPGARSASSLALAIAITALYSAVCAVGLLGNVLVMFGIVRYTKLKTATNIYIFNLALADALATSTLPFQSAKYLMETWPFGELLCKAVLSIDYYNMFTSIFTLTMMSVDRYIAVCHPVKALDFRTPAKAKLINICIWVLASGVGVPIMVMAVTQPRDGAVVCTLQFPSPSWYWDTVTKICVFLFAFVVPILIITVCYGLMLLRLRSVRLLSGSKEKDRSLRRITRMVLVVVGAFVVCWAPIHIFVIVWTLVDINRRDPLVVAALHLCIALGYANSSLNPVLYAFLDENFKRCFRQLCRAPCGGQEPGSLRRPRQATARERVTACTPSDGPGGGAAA
Outline: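 Rat brain membranes; [3H]DADLE 1.7-2.5 nM, 3-4 h at 25 °C in 10 mM Tris-HCl pH 7.4 with 100 mM choline chloride, 3 mM MnCl2, 100 nM DAMGO to block mu sites, and protease inhibitor cocktail. Nonspecific binding with 20 μM levallorphan. 8-10 test drug concentrations, run twice; dilutions in Tris buffer with 1 mg/mL BSA.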

[5] = molecular target: Glutamate NMDA receptor; experiment: Inhibition of radioligand [3H]TCP binding to PCP site in rat brain; format: tissue-based
[6] = test system: Glutamate NMDA receptor; experiment: Inhibition of radioligand [3H]TCP binding to PCP site in rat brain; No inhibition; format: tissue-based
[7] = Ratio of Ki values tested against sigma receptor and Mu receptor
[8] = molecular target: Glutamate NMDA receptor; experiment: Inhibition of radioligand [3H]TCP binding to rat brain PCP site.

Mu-type opioid receptor, sequence (P33535 whole entry): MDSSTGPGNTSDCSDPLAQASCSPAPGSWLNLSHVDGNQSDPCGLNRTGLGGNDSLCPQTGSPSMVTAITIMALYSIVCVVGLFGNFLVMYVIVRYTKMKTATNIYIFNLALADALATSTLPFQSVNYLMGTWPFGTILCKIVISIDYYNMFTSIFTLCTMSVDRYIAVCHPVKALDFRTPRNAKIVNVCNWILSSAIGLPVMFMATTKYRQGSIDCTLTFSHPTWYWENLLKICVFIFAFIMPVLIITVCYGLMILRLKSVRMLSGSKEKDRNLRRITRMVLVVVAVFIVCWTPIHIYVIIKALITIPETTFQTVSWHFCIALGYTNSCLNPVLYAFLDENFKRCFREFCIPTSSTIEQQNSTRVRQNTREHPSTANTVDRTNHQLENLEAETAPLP

Row | SMILES | Ki [1] | Ki [2] | Ki [3] | Ki [4] | Ki [5] | Ki [6] | Ratio [7] | Ki [8]
1 | CN1CC[C@@]2(c3cccc(O)c3)CC(=O)/C(=C/c3ccc(Cl)c(Cl)c3)[C@@H]1C2 | 0.0451 µM | 50.3 µM | > 0.5 µM | > 0.5 µM | > 100 µM | – | – | –
2 | CN1CC[C@@]2(c3cccc(O)c3)CC(=O)/C(=C/c3ccccc3)[C@@H]1C2 | 0.392 µM | 7.4 µM | 0.889 µM | 1.99 µM | > 100 µM | – | – | –
3 | CN1CCC2(c3cccc(O)c3)CC(=O)/C(=C/c3ccccc3)C1C2 (stereo not drawn) | 0.0339 µM | 14.4 µM | 0.576 µM | > 0.5 µM | > 100 µM | – | – | –
4 | C[N+]1(C)CCC2(c3cccc(O)c3)CC(=O)/C(=C/c3ccccc3)C1C2.[I-] (stereo not drawn) | > 0.7 µM | 14.7 µM | > 5 µM | > 1 µM | – | Not Active | < 7.7 | –
5 | CN1CC[C@]2(c3cccc(O)c3)CC(=O)/C(=C/c3ccccc3)[C@H]1C2 | 0.0376 µM | 26 µM | 1.09 µM | 0.735 µM | ~100 µM | – | – | –
6 | COc1cccc(C23CCN(C)C(CC(=O)C2)C3)c1 (stereo not drawn) | – | 23.3 µM | – | – | – | – | – | > 100 µM
7 | CN1CC[C@@]2(c3cccc(O)c3)CC(=O)/C(=C/c3ccc(Cl)c(Cl)c3)[C@H]1C2 | 0.0045 µM | 18.6 µM | > 0.5 µM | 0.271 µM | > 100 µM | – | – | –
8 | COc1cccc(C23CCN(C)C(C2)/C(=C\c2ccccc2)C(=O)C3)c1 (stereo not drawn) | – | 11.6 µM | – | – | > 50 µM | – | – | –
9 | CN1CCC2(c3cccc(O)c3)CC(=O)/C(=C/c3ccc(Cl)c(Cl)c3)C1C2 (stereo not drawn) | 0.0061 µM | – | > 0.5 µM | 0.24 µM | > 100 µM | – | – | –
10 | CN1CCC2(c3cccc(O)c3)CC(=O)CC1C2 (stereo in doubt; 4) | 0.0055 µM | 46.4 µM | 1.01 µM | 0.32 µM | – | – | – | –
11 | CN1CCC2(c3cccc(O)c3)CC(=O)CC1C2 (stereo in doubt) | 0.0087 µM | 25.3 µM | 0.491 µM | 0.121 µM | – | – | – | > 100 µM

— ChEMBL document CHEMBL1127468, “A marked change of receptor affinity of the 2-methyl-5-(3-hydroxyphenyl)morphans upon attachment of an (E)-8-benzylidene moiety: synthesis and evaluation of a new class of sigma receptor ligands” (J Med Chem, 1994)
